High-throughput results deposited in PubChem BioAssay by Johns Hopkins Ion Channel Center.
hERG rescue: hERG (human) protection from proarrhythmic block | Q12809 | CHO-hERG, FluxOR thallium flux, dofetilide IC70 present | activation (rescue from dofetilide block), less the hit threshold, % at 10 µM | 310,000 compounds, 0.51% hits | AID 1511;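 active = activation above the mean of controls blocked by dofetilide plus 5 SD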;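 also: thallium influx through hERG after potassium depolarization seen as dye fluorescence rise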
Kir21 inh: inhibitors of mouse Kir2.1 inward-rectifier potassium channel; HEK293-Kir2.1, FluxOR thallium flux fluorescence; stronger effect = lower value; B-score at 10 µM; 310,000 compounds, 0.85% hits;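 active = fluorescence ratio B-score at or below minus 3 SD of library scores, with starting-brightness B-score within 2 SD, cut at about -4.2 in these data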;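 also: channel flux triggered by added potassium and thallium sulfate stimulus; B-score of peak minus minimum fluorescence over baseline after thallium stimulus; more negative B-score means stronger Kir2.1 block with less thallium influx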
KCNQ1 inh: inhibitors of human KCNQ1 potassium channel; P51787; CHO-K1 KCNQ1, FluxOR thallium flux fluorescence; stronger effect = higher value; B-score at 10 µM; 310,000 compounds, 1.3% hits; AID 2642;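 active = compounds whose thallium flux B-score, printed positive for inhibition, exceeds three library SD while starting fluorescence stays within three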;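 also: channel opened by potassium depolarization with thallium stimulus after 20 min compound exposure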
Target sequence (P51787 whole entry, looked up): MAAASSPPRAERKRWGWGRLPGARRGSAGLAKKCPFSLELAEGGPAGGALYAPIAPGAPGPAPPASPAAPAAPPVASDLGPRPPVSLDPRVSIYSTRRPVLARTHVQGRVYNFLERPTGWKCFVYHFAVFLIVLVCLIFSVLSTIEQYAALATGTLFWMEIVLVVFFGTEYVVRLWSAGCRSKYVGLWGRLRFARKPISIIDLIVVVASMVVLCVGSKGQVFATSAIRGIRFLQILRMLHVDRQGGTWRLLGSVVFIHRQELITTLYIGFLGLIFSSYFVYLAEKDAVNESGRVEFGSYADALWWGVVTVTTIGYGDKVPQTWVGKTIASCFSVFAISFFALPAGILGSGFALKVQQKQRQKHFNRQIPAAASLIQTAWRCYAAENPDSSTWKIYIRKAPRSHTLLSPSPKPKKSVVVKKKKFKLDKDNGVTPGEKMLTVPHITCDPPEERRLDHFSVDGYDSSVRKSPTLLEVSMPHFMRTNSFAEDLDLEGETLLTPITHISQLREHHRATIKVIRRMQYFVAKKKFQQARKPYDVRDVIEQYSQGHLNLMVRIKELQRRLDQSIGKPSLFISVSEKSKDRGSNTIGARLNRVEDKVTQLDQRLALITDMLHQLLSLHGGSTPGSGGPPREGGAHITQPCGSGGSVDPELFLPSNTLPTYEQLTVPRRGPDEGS
KCNK9 block: blocks the human KCNK9 two-pore domain potassium channel; B-score at 10 µM; Q9NPC2; HEK293 KCNK9, FluxOR thallium flux fluorescence; stronger effect = lower value; 310,000 compounds, 1.2% hits;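 active = ratio B-score over 3 SD below the library mean, with starting fluorescence within 5 SD of its mean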;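 also: negative B-score means less thallium flux so channel inhibition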
KCNQ1 pot: potentiates or activates the human KCNQ1 potassium channel | CHO-K1 KCNQ1, thallium flux FluxOR fluorescence; stronger effect = higher value | AID 2648 | B-score at 10 µM | P51787 | 310,000 compounds, 0.35% hits;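 active = fluorescence ratio B-score, a plate-corrected score, at least three library SD, with initial intensity B-score within 5 SD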
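Test system: CHO-K1 cells stably expressing KCNQ1 / Medium: assay buffer / Also added: depolarizing K+/Tl+ stimulus, K2SO4 and Tl2SO4 each 12.5 mM in 5x stock / Incubation: 90 min dye loading and 20 min compound exposure, both at room temperature / Signal: thallium influx via FluxOR fluorescence, kinetic imaging / Evaluation: B score of baseline-normalized fluorescence ratio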
KCNK3 block: human KCNK3 channel inhibition, primary screen | AID 602410 | B-score at 10 µM | 340,000 compounds, 0.84% hits | CHO-KCNK3 thallium flux, FluxOR fluorescence; stronger effect = lower value;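 active = B-score under library mean minus 4 SD, starting fluorescence ratio at most library mean plus 5 SD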;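 also: more negative B-score means stronger inhibition of thallium flux through KCNK3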
KCNK3 inh conf: human KCNK3 channel inhibition, confirmation assay. AID 651638. ratio percent of control, % at 10 µM. shares compounds with KCNK3 block. 2,400 compounds, 99% hits. CHO-KCNK3 thallium flux, FluxOR fluorescence; 0% buffer, 100% carvedilol maximal block;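 active = ratio percent of control, averaged over triplicates, above buffer control mean plus 5 SD, cut at about 64% in these data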;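 also: ratio is the fluorescence rise from min to max over baseline after thallium stimulus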
KCNK3 noninduced: activity in cells without induced KCNK3 expression; non-induced KCNK3 parental cells, FluxOR thallium flux; stronger effect = lower value; shares compounds with KCNK3 block; thallium flux ratio (lower = more inhibition) at 10 µM; 2,400 compounds, 40% hits;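 active = thallium flux ratio, averaged over three wells, more than 5 SD below the buffer control mean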;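 also: host cells are CHO cells without KCNK3 induction; ratio is peak minus trough fluorescence over baseline then normalized to buffer controls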
* marks the source's active call; other numbers are inactive results; i = inactive; . = no result given. Hits are enriched below; roughly 3.8% of the tested compounds scored in any of these assays.

SMILES	hERG rescue	Kir21 inh	KCNQ1 inh	KCNK9 block	KCNQ1 pot	KCNK3 block	KCNK3 inh conf	KCNK3 noninduced
CCCC(=O)c1c[nH]c(C(=O)NCCc2ccccn2)c1	-6	0.84	i	i	i	-11*	70*	i
COc1ccc2c(c1)C(c1cccs1)=NNC(c1ccncc1)=N2	-9	-0.02	i	i	i	-8.8*	66*	i
CC(C)C[C@H]1CNC(=O)C(=O)N1C[C@H](C)NC(=O)Cc1ccccc1	2	1.4	i	i	i	i	.	.
COc1ccc(-c2[nH]c3ccccc3c2SCCNC(=O)c2ccccc2)cc1	-15	0.22	i	i	i	-9.6*	117*	0.14*
CCc1ncc(CN2CCCC(C(=O)Nc3cccc(-c4cccc(C)c4)c3)C2)cn1 (centres undefined)	-13	0.04	i	i	i	-11*	115*	0.15*
CCc1nc(Nc2ccccc2OC)c2oc3ccccc3c2n1	-5	0.27	i	i	i	-9.2*	116*	0.14*
COc1cccc(N(CC(=O)NCCSCc2ccco2)S(=O)(=O)c2ccccc2)c1	-9	0.36	i	i	i	i	.	.
CCCOc1c(Br)cc(C(=O)OCC(=O)NC(=O)c2cccn2C)cc1OC	.	.	.	.	.	i	.	.
CCOc1cccc(C(=O)NC(=S)Nc2ccc(Cl)cc2C(=O)O)c1	-5	-0.34	i	i	i	i	.	.
CC(C)OCCCNC(=O)c1cn(C)c2ccc(S(=O)(=O)N(C)C3CCCCC3)cc2c1=O	-10	-0.25	i	i	i	-9.1*	90*	0.14*
C=C(C)COc1ccc(-c2[nH]ncc2-c2ccccc2OC)c(O)c1	-9	0.77	i	i	i	-9*	96*	i
CC1=NN(C(=O)CSCc2ccccc2)C(O)(c2ccc(F)cc2)C1 (centres undefined)	-5	-1.2	i	-6.9*	i	-9.2*	95*	i
CCN1C(=O)C(CC(=O)Nc2ccc(OC)cc2)N(CCc2ccccc2)C1=S (centres undefined)	-22	0.11	i	i	i	-8.8*	113*	i
COc1ccc(OC)c(-c2csc(NC(=O)Cc3cccs3)n2)c1	-5	1.8	i	i	i	-8.8*	85*	i
CCn1c2ccccc2c2cc(NC(=O)c3cc(C)on3)ccc21	-8	0.14	i	i	i	-10*	123*	0.16*
Cc1cc(Cn2nnnc2-c2ccncc2)cc(C)c1O	-4	-0.02	i	i	i	i	.	.
COC(=O)C1=C(C)N=C2SC(C)C(=O)N2C1c1ccc(C(=O)OC)cc1 (centres undefined)	0	-0.93	i	i	i	-8.7*	106*	i
O=S(=O)(Nc1nc2ccccc2nc1N1CCN(CCO)CC1)c1cc(F)ccc1F	.	.	.	.	.	i	.	.
O=C(c1cc(C2CC2)nn1-c1ccccc1)N1CCN(Cc2c(F)cccc2Cl)CC1	.	.	.	.	.	i	.	.
CC(=O)Nc1ccc(S(=O)(=O)N(C)CC(=O)OCCOc2cccc(C)c2)cc1	-18	0.56	i	i	i	i	.	.
C=CCOc1ccc(C(=O)c2ccccc2)c(OCC(=O)NC2(C#N)CCCC2)c1	-12	1.6	i	i	i	-8.7*	90*	i
CCCCc1nn(-c2cc(Cl)ccc2OC)c2c1C(=O)CC(C)(C)C2	-4	-0.85	i	i	i	-10*	92*	i
COC(=O)/C(C#N)=C1/C=Cc2ccccc2N1	-10	0.02	i	i	i	i	.	.
CCn1c(SCC(=O)NCCCN2CCCC2=O)nnc1-c1cccc(C)c1	.	.	.	.	.	i	.	.
CC(=C/c1ccccc1)/C=N/N1CCN(Cc2ccc(C)cc2)CC1	-14	1.1	i	i	i	i	.	.
SMILES	hERG rescue	Kir21 inh	KCNQ1 inh	KCNK9 block	KCNQ1 pot	KCNK3 block	KCNK3 inh conf	KCNK3 noninduced
O=C(CCN1c2ccccc2Sc2ccccc21)OCc1nnc(-c2ccccc2)o1	-6	-1.4	i	i	i	-9.5*	73*	i
COc1ccc(NCc2nc3ccccc3n2C)cc1	-1	1.2	i	i	i	i	.	.
CC1CC(C)(C)N(C(=O)CSc2ccc(-c3ccc(F)cc3)nn2)c2ccccc21 (centres undefined)	-10	-0.7	7*	i	i	-12*	112*	0.15*
C=CCOC(=O)C1=C(C)NC(C)=C(C(=O)OCC=C)C1c1ccc(C)o1	-3	0	i	i	i	-10*	104*	i
C=CC[C@H](CC(=O)N[C@H](CO)Cc1ccccc1)C(=O)N[C@H](COC(=O)[C@H](CC=C)CC(=O)OC(C)(C)C)Cc1c[nH]c2ccccc12	.	.	.	.	.	i	.	.
COc1ccccc1OCC(=O)N/N=C/c1c(O)ccc2ccccc12	-22	0.38	i	-8.6*	i	-10*	132*	i
CCN(CC)S(=O)(=O)c1ccc(C)c(NC(=S)N2CCN(C/C=C/c3ccccc3)CC2)c1	-17	-0.3	i	i	i	-11*	101*	i
O=C(Nc1ccc(Br)c(C(F)(F)F)c1)c1ccc(C(F)(F)F)cc1	-23	0.81	12*	i	i	-10*	119*	0.1*
CCCCS(=O)(=O)Nc1ccc(N2CCOCC2)c(S(=O)(=O)N2CCOCC2)c1	-5	0.36	i	i	i	i	.	.
CN(C(=O)CSc1nnc(Cc2cccs2)n1C1CC1)C1CCS(=O)(=O)C1 (centres undefined)	.	.	.	.	.	i	.	.
COc1ccc(N2CCOCC2)c(NC(=O)c2cccc3ccccc23)c1	-7	-0.42	i	i	i	-9.5*	108*	i
CCOC(=O)C1=C(C)OC(N)=C(C#N)C1c1cc(OC)c2c(c1)OCO2 (centres undefined)	-10	-1.4	i	i	i	-9.7*	94*	i
Cc1cccc(NC(=S)N(CCN2CCOCC2)Cc2cc3cc4c(cc3[nH]c2=O)OCCO4)c1	-15	-1.5	i	i	i	-12*	91*	i
O=C(CCC(=O)c1cccs1)OCC(=O)c1ccccc1F	.	.	.	.	.	i	.	.
Cc1ccc(OCCn2cc(C#N)c3ccccc32)cc1	-6	1.1	i	i	i	-9.5*	101*	0.15*
COc1ccc(Cc2nnc(NC(=O)C3CC(=O)N(c4ccccc4)C3)s2)cc1OC (centres undefined)	-9	1.4	i	i	i	i	.	.
COc1ccc(C(=O)OCC(=O)NC2CCCCCC2)cc1OC	.	.	.	.	.	i	.	.
